This note sets out measurements from ChEMBL document CHEMBL4145455, “Design, synthesis and evaluation of novel phenyl propionamide derivatives as non-nucleoside hepatitis B virus inhibitors” (Eur J Med Chem, 2018).

As a reminder, the inhibition is the drop in the measured response relative to a control, in per cent. As usually defined, the CC50 is the concentration that lowers cell viability or growth by half. Usually IC50 stands for the point on the concentration scale where inhibition reaches its midpoint.

Series [1] relates to Hepatitis B virus. As to the kind of experiment: Antiviral activity against HBV infected in human HepG2(2.2.15) cells assessed as inhibition of viral DNA replication at 20 uM after 6 days by RT-PCR method relative to control. To be noted: HepG2 2.2.15, 144 h. It counts as functional. The method in brief:
(§1)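 HepG2 2.2.15 cells (stable HBV genome; DMEM, 10% FBS, G418 0.38 mg/mL) seeded 2×10^5/well, recovered 24 h, then compound in assay medium (single 20 or 4 μM, or dose series for IC50), medium changed every 2 days; after 6 days HBV DNA extracted and quantified by real-time PCR. Mean ± SD, ≥3 independent experiments in duplicate.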

Series [2] in a line: Cytotoxicity against human HepG2(2.2.15) cells assessed as reduction in cell viability after 72 hrs by MTT assay. It counts as cell-based. The method in brief: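 Confluent HepG2 2.2.15 cells exposed to graded compound concentrations for 72 h alongside untreated controls on each plate; viability by MTT uptake, absorbance 490 nm relative to untreated cells; CC50 = concentration killing 50% of cells. Three replicates.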
For orientation: Tetrazolium assays rely on reduction of a dye to a coloured formazan, in cell work by metabolically active cells.

The nature of series [3]: Selectivity index, ratio of CC50 for human HepG2(2.2.15) cells to IC50 for antiviral activity against HBV infected in human HepG2(2.2.15) cells assessed as inhibition of viral DNA replication. It counts as toxicity, cell-based. The following applies: read-out: Ratio CC50/IC50. The method in brief: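 SI calculated as CC50 (72 h MTT, HepG2 2.2.15) divided by IC50 for inhibition of HBV DNA replication measured by real-time PCR.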

For series [4], the system named is Hepatitis B virus. As to the kind of experiment: Antiviral activity against HBV infected in human HepG2(2.2.15) cells assessed as inhibition of viral DNA replication after 6 days by RT-PCR method. It counts as functional, organism-based. The following applies: HepG2 2.2.15, 144 h. The essentials:
as §1

The subject of series [5] is Hepatitis B virus. As to the kind of experiment: Antiviral activity against HBV infected in human HepG2(2.2.15) cells assessed as inhibition of viral DNA replication at 4 uM after 6 days by RT-PCR method relative to control. It counts as functional. To be noted: HepG2 2.2.15, 144 h. The essentials: as §1
Series [6] has as its system Hepatitis B virus. As to the kind of experiment: Antiviral activity against HBV infected in human […] cells assessed as inhibition of viral DNA replication at 1 uM after 72 hrs by RT-PCR method relative to control. It counts as functional. The method in brief:
(§2)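 HepG2 cells (2×10^5/well) transfected overnight-plated, 24 h with plasmid carrying wild-type or rtL180M+rtM204V+rtT184L resistant HBV; after PBS wash, fresh medium with lamivudine 100 μM, entecavir 10 μM, or test compounds 1 μM (one at 10 μM) for 72 h; replicative intermediate HBV DNA measured by real-time PCR.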

Series [7] can be described thus: Selectivity index, ratio of CC50 for human HepG2(2.2.15) cells to IC50 for antiviral activity against lamivudine/entecavir resistant HBV harboring reverse transcriptase L180M/M204V/T184L mutant infected in human HepG2(2.2.15) cells. It counts as toxicity, cell-based. The following applies: read-out: Ratio CC50/IC50. The method in brief:
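SI = CC50/IC50. CC50 comes from HepG2 2.2.15 cells grown to confluence and treated for 72 h, with MTT absorbance at 490 nm relative to untreated cells, in triplicate. IC50 comes from mutant-plasmid-transfected HepG2 cells treated for 72 h, with HBV DNA measured by real-time PCR.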

Series [8] concerns Hepatitis B virus. As to the kind of experiment: Antiviral activity against lamivudine/entecavir resistant HBV harboring reverse transcriptase L180M/M204V/T184L mutant infected in human […] cells assessed as inhibition of viral DNA replication at 1 uM after 72 hrs by RT-PCR method relative to control. It counts as functional. The method in brief: (§3)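 HepG2 cells (not 2.2.15) were transiently transfected for 24 h with a plasmid carrying the rtL180M + rtM204V + rtT184L mutant HBV genome, alongside wild-type. After a PBS wash, cells received a single concentration (1, 10 or 100 µM) in fresh medium for 72 h. HBV DNA replicative intermediate was measured by real-time PCR and compared with the wild-type group.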

For series [9], the system named is Hepatitis B virus. As to the kind of experiment: Antiviral activity against lamivudine/entecavir resistant HBV harboring reverse transcriptase L180M/M204V/T184L mutant infected in human […] after 72 hrs by RT-PCR method. It counts as functional, organism-based. The method in brief:
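HepG2 cells (2×10^5 per well) were plated, incubated overnight, then transiently transfected for 24 h with a plasmid carrying the full HBV genome with rtL180M + rtM204V + rtT184L. Medium was discarded, cells washed with PBS, then treated across a dose range in fresh medium for 72 h. Intracellular HBV DNA replicative intermediate was quantified by real-time PCR. IC50 is 50% inhibition of DNA replication.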

In series [10] the test system is Hepatitis B virus. As to the kind of experiment: Antiviral activity against lamivudine/entecavir resistant HBV harboring reverse transcriptase L180M/M204V/T184L mutant infected in human […] at 10 uM after 72 hrs by RT-PCR method relative to control. It counts as functional. The method in brief:
as §3

Series [11] deals with Hepatitis B virus. As to the kind of experiment: Antiviral activity against HBV infected in human […] at 10 uM after 72 hrs by RT-PCR method relative to control. It counts as functional. The method in brief:
as §2

In the case of `O=C(N[C@H](CO)Cc1ccccc1)/C(=C\c1ccccc1)NC(=O)c1ccccc1F`, the inhibition at 20 µM with Hepatitis B virus [1] is 51.4%. Moreover, the CC50 at 72 h in [2] was > 100 µM.
The matching figures for `CN(C)CCOc1ccc(C[C@H](NC(=O)c2ccccc2)C(=O)N[C@H](CO)Cc2ccccc2)cc1`: 69.2% and > 100 µM.
The matching figures for `O=C(N[C@H](CO)Cc1ccccc1)/C(=C\c1ccc(O)cc1)NC(=O)c1ccccc1`: 24.9% and > 100 µM.
Regarding `O=C(N[C@H](CO)Cc1ccccc1)/C(NC(=O)c1ccccc1)=C(/Br)c1ccc(Br)cc1`, the selectivity ratio in [3] is > 22.5. Also, the IC50 in the series on Hepatitis B virus [4] came to 4.45 µM. For the same compound, the inhibition at 20 µM in the series on Hepatitis B virus [1] came out at 73.1%. For the same compound, the CC50 at 72 h in [2] is > 100 µM.
Turning to `O=C(N[C@@H](Cc1ccc(O)cc1)C(=O)N1CCCCC1)c1ccccc1`, the inhibition at 20 µM with Hepatitis B virus [1] was determined as 19.5%. Moreover, the CC50 at 72 h in series [2] was > 100 µM.
Turning to `O=C(N[C@@H](Cc1ccccc1)C(=O)N1CCCCC1)c1ccccc1`, the inhibition at 20 µM in the series on Hepatitis B virus [1] was 42.3%. Moreover, the CC50 at 72 h in series [2] is > 100 µM.
Take `CN(C)CCOc1ccc(C[C@H](NC(=O)c2ccccc2)C(=O)N2CCCCC2)cc1`: the inhibition at 20 µM in the series with Hepatitis B virus [1] turned out to be 51.6%. Also, the CC50 at 72 h in series [2] is > 100 µM.
With `O=C(N[C@H](CO)Cc1ccccc1)/C(NC(=O)c1ccccc1)=C(/Br)c1ccccc1`, the selectivity ratio in [3] is > 25.9. Moreover, in the series with Hepatitis B virus [4], the IC50 was 3.86 µM. In addition, the inhibition at 20 µM with Hepatitis B virus [1] was determined as 77.6%. The cytotoxic concentration (CC50) at 72 h in series [2] is > 100 µM.
Consider `O=C(N[C@H](CO)Cc1ccccc1)/C(=C\c1ccc(Br)cc1)NC(=O)c1ccccc1`, for which, in the series on Hepatitis B virus [5], the inhibition at 4 µM was 39%. In series [2], the CC50 at 72 h amounted to 72.7 µM.
Regarding `Cc1cccc(/C=C(/NC(=O)c2ccccc2)C(=O)N[C@H](CO)Cc2ccccc2)c1`, the inhibition at 20 µM with Hepatitis B virus [1] was found to be 15.8%. Also, in series [2], the CC50 at 72 h was > 100 µM.
In the same order, the values of `O=C(N[C@H](CO)Cc1ccccc1)/C(=C\c1ccccc1Br)NC(=O)c1ccccc1` are 26.2% and > 100 µM.
The matching figures for `CN(C)CCOc1ccc(C[C@H](NC(=O)c2ccccc2)C(=O)N2CCOCC2)cc1`: 24.9% and > 100 µM.
Take `N#Cc1ccc(/C=C(/NC(=O)c2ccccc2)C(=O)N[C@H](CO)Cc2ccccc2)cc1`: in the series with Hepatitis B virus [1], the inhibition at 20 µM was found to be 10.2%. In addition, in series [2], the CC50 at 72 h was > 100 µM.
The matching figures for `CN(C)CCOc1ccc(C[C@H](NC(=O)c2ccccc2)C(=O)N2CCCC2)cc1`: 47.6% and > 100 µM.
Regarding `O=C(N[C@H](CO)Cc1ccccc1)/C(=C\c1ccccc1Cl)NC(=O)c1ccccc1`, the inhibition at 20 µM in the series on Hepatitis B virus [1] was 29.8%. In addition, in series [2], the CC50 at 72 h is > 100 µM.
In the case of `N#Cc1ccc(/C(Br)=C(/NC(=O)c2ccccc2)C(=O)N[C@H](CO)Cc2ccccc2)cc1`, in [3], the selectivity ratio was 18.2. Besides, in the series with Hepatitis B virus [4], the concentration for half-maximal inhibition (IC50) is 5.5 µM. The inhibition at 20 µM with Hepatitis B virus [1] worked out at 75.1%. Further, the CC50 at 72 h in series [2] was > 100 µM.
Turning to `CN(C)CCOc1ccc(/C(Br)=C(/NC(=O)c2ccccc2)C(=O)N[C@H](CO)Cc2ccccc2)cc1`, the inhibition at 1 µM in the series on Hepatitis B virus [6] is 79.6%; with Hepatitis B virus [8] it was 80.1%. Also, the selectivity ratio in series [7] came out at 89.7; in series [3] it was 153. Also, in the series with Hepatitis B virus [5], the inhibition at 4 µM is 99.5%. The values for the IC50 in the series on Hepatitis B virus [4] and in the series on Hepatitis B virus [9] were 0.14 µM and 0.32 µM, respectively. Moreover, in series [2], the CC50 at 72 h was 21.4 to 28.7 µM.
`O=C(N[C@H](CO)Cc1ccccc1)/C(NC(=O)c1ccccc1F)=C(/Br)c1ccccc1`: in [3], the selectivity ratio turned out to be 41. Moreover, the IC50 in the series with Hepatitis B virus [4] amounted to 2.44 µM. In addition, the inhibition at 20 µM with Hepatitis B virus [1] is 76.4%. Also, in [2], the CC50 at 72 h is > 100 µM.
Regarding `CCN(CC)C(=O)[C@H](Cc1ccc(OCCN(C)C)cc1)NC(=O)c1ccccc1`, in the series with Hepatitis B virus [1], the inhibition at 20 µM came out at 17.5%. In series [2], the CC50 at 72 h was > 100 µM.
Consider `O=C(N[C@H](CO)Cc1ccccc1)/C(NC(=O)c1ccccc1)=C(/Br)c1ccc(O)cc1`, for which the inhibition at 1 µM in the series with Hepatitis B virus [6] was 34.8%; in the series with Hepatitis B virus [8], 43.2%. In addition, the figures for the selectivity ratio in series [7] and in series [3] were 11.6 and 19.5, respectively. Also, in the series on Hepatitis B virus [5], the inhibition at 4 µM amounted to 63.2%. Further, the values for the IC50 in the series on Hepatitis B virus [4] and with Hepatitis B virus [9] were 2 µM and 2.97 µM, respectively. Also, the 50% cytotoxic concentration (CC50) at 72 h in [2] lay in the range of 34.3 to 39 µM.
On to `O=C(N[C@H](CO)Cc1ccccc1)/C(NC(=O)c1ccccc1)=C(/Br)c1ccccc1Br`, for which the selectivity ratio in [3] is > 13.8. The IC50 in the series on Hepatitis B virus [4] came out at 7.26 µM. For the same compound, in the series on Hepatitis B virus [1], the inhibition at 20 µM was 76.6%. In series [2], the CC50 at 72 h is > 100 µM.
On to `O=C(N[C@H](CO)Cc1ccccc1)/C(NC(=O)c1ccccc1)=C(/Br)c1ccccc1Cl`, for which, in series [3], the selectivity ratio stood at 35.5. The IC50 in the series with Hepatitis B virus [4] stood at 1.88 µM. Further, in the series on Hepatitis B virus [1], the inhibition at 20 µM amounted to 80.2%. In series [2], the CC50 at 72 h was determined as 66.7 µM.
Take `CN(C)CCOc1ccc(/C=C(/NC(=O)c2ccccc2)C(=O)N[C@H](CO)Cc2ccccc2)cc1`: in the series on Hepatitis B virus [1], the inhibition at 20 µM was determined as 37.5%. The CC50 at 72 h in series [2] was > 100 µM.
Take `C=C1[C@H](CO)[C@@H](O)C[C@@H]1n1cnc2c(=O)[nH]c(N)nc21` [ENTECAVIR]: the inhibition at 10 µM in the series on Hepatitis B virus [10] was 17.9%; with Hepatitis B virus [11], 95.7%.
